Activity, Ratio and Drug metabolism data for six molecules are collected here from ChEMBL document CHEMBL3804777, “Identification and Preclinical Pharmacology of BMS-986104: A Differentiated S1P1 Receptor Modulator in Clinical Trials” (ACS Med Chem Lett, 2016).

For series [1], the system named is Heart. As to the kind of experiment: Toxicity in guinea pig heart assessed as reduction in ventricular rate at 100 nM after 10 mins by ECG analysis. The format is tissue-based, Cavia porcellus, Cardiac ventricle. Particulars: 0.1 µM. A digest of the protocol:
(§1)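 Isolated guinea pig hearts perfused with the phosphate at the stated concentrations; ventricular rate and atrioventricular conduction (third-degree AV block) monitored.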

Series [2] deals with Heart. As to the kind of experiment: Toxicity in guinea pig heart assessed as third degree AV block at 300 nM after 10 mins by ECG analysis. The format is tissue-based, Cavia porcellus. The note with it: 0.3 µM. In short, it runs like this:
as §1

A short description of series [3]: Drug metabolism in BALB/c mouse whole blood assessed as whole blood phosphate area ratio at 10 uM after 4 hrs by LC/MS/MS analysis. The class given is ADME, tissue-based. A digest of the protocol:
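Mouse whole blood incubated with the amino-alcohol prodrug; phosphorylated product measured by LC/MS/MS after 4 h to give the relative extent of phosphate ester formation.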

For series [4], the system named is Mus musculus. Put plainly: Reduction of blood lymphocyte level in BALB/c mouse at 1 mg/kg administered through oral gavage after 24 hrs by hematology analysis. The class given is functional. Further details: scale not given: the % may be the effect or the level left. In short, it runs like this: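 Mice given a single oral 1 mg/kg dose; circulating lymphocytes counted 24 h later as the pharmacodynamic marker.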

Series [5] has as its system Blood. Put plainly: Drug metabolism in BALB/c mouse blood assessed as formation of phosphate ester metabolite at 10 mg/kg administered through oral gavage after 24 hrs by LC/MS/MS analysis. The class given is ADME, organism-based. Particulars: in vivo. A digest of the protocol: (§2)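 Mouse PK study: alcohol prodrug given orally at 10 mg/kg, and formation of the phosphate metabolite in blood measured.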

The subject of series [6] is Blood. Put plainly: Drug metabolism in BALB/c mouse blood assessed as formation of phosphate ester metabolite at 10 mg/kg administered through oral gavage after 4 hrs by LC/MS/MS analysis. Particulars: in vivo. The class given is ADME, organism-based. In short, it runs like this: as §2
Series [7] relates to Blood. Put plainly: Drug metabolism in BALB/c mouse blood assessed as formation of phosphate metabolite at 1 mg/kg administered through oral gavage after 24 hrs by LC/MS/MS analysis. The class given is ADME, organism-based. Particulars: in vivo. In short, it runs like this:
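Single oral 1 mg/kg dose in mice; phosphate level in blood determined at 24 h postdose.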

As for `CCc1cc(/C(C)=N/OCc2ccc(C3CCCCC3)c(C(F)(F)F)c2)ccc1CN1CC(C(=O)O)C1` [SIPONIMOD], the Activity result in series [1] and in series [2] was “Toxic” each time.
`CCCCCCC1CCc2cc(C3CCC(N)(CO)C3)ccc2C1` (stereo in doubt; 3e): the Ratio in series [3] stood at 0.03.
For the molecule `CCCCCCC1CCc2cc(C3CCC(N)(CO)C3)ccc2C1` (stereo in doubt; 3h), the Activity in series [4] is reported as 60%. In series [3], the Ratio is 0.17.
For the molecule `CCCCCCC1CCc2cc(C3CCC(N)(CO)C3)ccc2C1` (stereo in doubt; 3a), the Drug metabolism in series [5] is 14 nM; in series [6] it was below 9.8 nM. The molecule further showed an Activity in series [4] of 12%. Also, the Ratio in series [3] was determined as 0.07.
On to `CCCCCCC1CCc2cc(C3CCC(N)(CO)C3)ccc2C1` (stereo in doubt; 3b), for which the Drug metabolism was determined as 475 nM in series [5], 67 nM in series [6] and 47 nM in series [7]. In addition, in series [4], the Activity stood at 90%. Moreover, in series [3], the Ratio was 1.6.
With `CCCCCCC1CCc2cc(C3CCC(N)(CO)C3)ccc2C1` (stereo in doubt; 3c), the Drug metabolism in series [5] is 46 nM; in series [6], 12 nM. The molecule further came in with an Activity in series [4] of 18%. The Ratio in series [3] came to 0.14.
